B2AR ag = human beta-2 adrenergic receptor agonism by FAP; P07550; 340,000 tested, 0.43% active; AID 504454; Am2.2-beta2AR cells, FAP receptor internalization, flow cytometry; response, % (test concentration not listed);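 active means response above a set limit, near 3 SD of response in nonfluorescent compounds, cut at about 42% in these data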
CXCR6 block = CXCR6 (human) receptor inhibition; O00574; CHO-K1 PathHunter CXCR6 beta-arrestin, luminescence; inhibition, % at 20 µM; 360,000 tested, 0.36% active; in the data active means inhibition above about 34%, passing the limit was not always enough;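 further: antagonist mode with CXCL16 agonist at 10 nM final; 0% = 10 nM CXCL16 with DMSO and 100% = unstimulated wells without agonist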
APJ ag = activates the human apelin receptor APJ | P35414 | CHO-K1 APJ PathHunter beta-arrestin, luminescence; 0% DMSO wells, 100% apelin | activation, % at 20 µM | 330,000 tested, 0.11% active;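 active means activation more than six SD over the plate average, tested at 20 µM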;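 further: 0% = DMSO alone and 100% = apelin-13 at 10 nM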
Target sequence (P35414 whole entry, looked up): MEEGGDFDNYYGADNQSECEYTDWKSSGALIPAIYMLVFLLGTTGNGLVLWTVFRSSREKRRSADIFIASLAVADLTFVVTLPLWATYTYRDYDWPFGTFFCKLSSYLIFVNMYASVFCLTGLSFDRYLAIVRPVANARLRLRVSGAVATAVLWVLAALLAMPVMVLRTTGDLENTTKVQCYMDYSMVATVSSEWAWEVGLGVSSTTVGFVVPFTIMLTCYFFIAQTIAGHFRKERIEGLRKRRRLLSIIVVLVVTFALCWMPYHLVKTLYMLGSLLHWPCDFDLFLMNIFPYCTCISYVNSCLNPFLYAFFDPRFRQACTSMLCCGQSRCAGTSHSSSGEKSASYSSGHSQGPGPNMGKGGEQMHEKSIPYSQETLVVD
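Assay system: CHO-K1 cells stably expressing ProLink-tagged human APJ and arrestin–beta-gal acceptor. Compound dosing: 20 µM single point, 1% DMSO. Times: 16-18 h seeding, 90 min dark compound exposure, 60 min detection. Detection: beta-gal luminescence. Evaluation: APJ–arrestin association signal. Controls: negative DMSO alone, positive Apelin-13 at 10 nM.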
PfGluPho inh = PfG6PD (Plasmodium falciparum) enzyme inhibition | AID 504690 | 350,000 tested, 0.78% active | inhibition, % at 20 µM | PfGluPho enzyme, NADPH resazurin-diaphorase fluorescence;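 active means inhibition reaching at least a set limit at 20 µM in the primary screen, cut at about 59% in these data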;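 further: 0% = DMSO wells with substrate and 100% = DMSO wells lacking glucose-6-phosphate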
APJ antagonist = APJ receptor antagonism; P35414; CHO-K1 APJ beta-arrestin complementation, luminescence; inhibition, % at 20 µM; 330,000 tested, 0.32% active;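 active means inhibition above about 40% at 20 µM, limit read from the data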;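 further: cells challenged with 10 nM apelin-13 agonist together with compound; plate controls were apelin-13 plus DMSO wells for no effect and DMSO wells lacking apelin-13 for full effect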
CCR6 antag = blocks CCL20-driven beta-arrestin recruitment at human CCR6; 340,000 tested, 0.49% active; CHO-K1 CCR6 PathHunter beta-arrestin, luminescence, CCL20-stimulated; P51684; inhibition, % at 20 µM;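 active means compounds whose inhibition of the agonist-driven luminescence signal at 20 µM reaches about 50%, limit read from the data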;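 further: cells stimulated with CCL20 at 14 nM final; plate controls were DMSO with CCL20 for no effect and DMSO without agonist for full effect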
PfGluPho conf = confirmation of Plasmodium falciparum G6PD inhibitors | shares compounds with PfGluPho inh | recombinant PfGluPho, NADPH-diaphorase-resazurin fluorescence | inhibition, % at 20 µM | 2,400 tested, 34% active;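 active means inhibition of at least 50% at 20 µM in any single replicate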;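 further: 0% = DMSO with substrate and 100% = DMSO lacking glucose-6-phosphate substrate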
Diaph ctr 10uM = counter-screen for P. falciparum G6PD inhibitors: diaphorase inhibitors, oxidizers. shares compounds with PfGluPho inh. diaphorase-coupled resazurin reduction, fluorescence, NADPH 10 uM. inhibition, % at 20 µM. 820 tested, 39% active;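 active means average inhibition reaching 50% or more with the compound at 20 µM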;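 further: resorufin red fluorescence formed as diaphorase reduces resazurin using NADPH; 0% = DMSO with enzyme and 100% = DMSO without enzyme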
Diaph ctr 30uM = diaphorase inhibition or oxidation at 30 uM NADPH | shares compounds with PfGluPho inh | Diaphorase/resazurin coupled assay, resorufin fluorescence | inhibition, % at 20 µM | 820 tested, 29% active | AID 504863;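 active means inhibition averaging 50% or more, tested at 20 µM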;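 further: 0% = DMSO with enzyme and 100% = DMSO wells lacking diaphorase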
* marks the source's active call; other numbers are inactive results; / = no result shown. Sampled rows, rich in hits. Any-hit rate of the full collection: about 1.7%.

SMILES	B2AR ag	CXCR6 block	APJ ag	PfGluPho inh	APJ antagonist	CCR6 antag	PfGluPho conf	others
O=C(c1ccco1)N1CCN(CC(O)COc2ccc(Br)cc2)CC1 (stereo unspecified)	8	0	-3	-2	9	2	/
O=C(N/N=C/c1cc(Cl)cc(Cl)c1O)c1ccncc1	-1	3	0	-20	-9	-14	/
O=Nc1ccc(NOC(=O)c2ccccc2Br)cc1	-2	5	1	-15	-31	18	/
CCN1CCN(c2ncnc3c2sc2nc(N4CCOCC4)c4c(c23)CCC4)CC1	-1	-6	/	-13	/	-9	/
O=C(O)c1ccc(N=Nc2c(O)ccc3ncccc23)cc1	16	37	-8	19	36	48	/
Cc1csc(NC(=O)c2cc3c(s2)CCCCC3)n1	4	1	-7	77*	5	10	10
CCC(=O)OCOc1ccc(/C=C2/CCC(CN(C)C)C2=O)cc1 (stereo unspecified)	17	82*	/	84*	/	90*	56*	Diaph ctr 10uM=-33;Diaph ctr 30uM=-23
CC(=O)Nc1ccc(-n2nnnc2SCC(=O)NCc2cccs2)cc1	-4	-5	-2	1	7	6	/
COc1cccc(C2(c3cccc(OC)c3)CC2C(=O)Nc2ccc(F)cc2)c1 (stereo unspecified)	0	2	1	115*	3	5	57*	Diaph ctr 10uM=56*;Diaph ctr 30uM=37
CCN(CC)c1ccc(NC(=O)c2ccccc2Br)cc1S(=O)(=O)Nc1ccccc1OC	5	7	-7	86*	13	10	64*	Diaph ctr 10uM=-21;Diaph ctr 30uM=-19
Cc1cc(NCCCCCCCNc2cc(C)nc3cc([N+](=O)[O-])ccc23)c2ccc([N+](=O)[O-])cc2n1	16	0	/	78*	/	6	12
COC(=O)c1sc(NC(=O)c2cc(-c3ccccc3)nc3ccccc23)c(C#N)c1C	23	13	-1	65*	23	21	43
Nc1nc(NCc2ccccc2)nc(Nc2cccc(F)c2)c1[N+](=O)[O-]	-1	-2	-1	9	7	-10	/
COc1cc2nc(N3CCN(C(=O)[C@H]4COc5ccccc5O4)CC3)nc(N)c2cc1OC	8	6	7	16	-11	4	/
Cc1ccc(-c2cc(-c3ccc(Cl)cc3)c(C#N)c(N)n2)o1	-6	8	-4	96*	-19	86*	1
O=C(NCCc1ccccc1)c1ccc2nc(-c3ccco3)c(-c3ccco3)nc2c1	13	14	-1	60*	-16	22	30
Fc1cccc(Cl)c1CNc1ccc(N2CCCC2)cc1	3	0	5	106*	-8	19	87*	Diaph ctr 10uM=2;Diaph ctr 30uM=2
Cc1ccc(Oc2ccc(C(F)(F)F)cc2[N+](=O)[O-])c([N+](=O)[O-])n1	-8	-6	3	8	3	-3	/
C[C@@H]1Cn2cnc(C(=O)Nc3cccc(Cl)c3)c2C(=O)N1	/	-9	/	2	/	/	/
O=C(CCCSCCCC(=O)NN=Cc1ccccc1)NN=Cc1ccccc1	-23	-1	/	59*	/	16	19
O=C(Nc1cccc2cccnc12)c1csc(COCCO)n1	/	-7	/	/	/	/	/
O=C(CSCc1ccccc1)N/N=C/c1ccccc1OCc1ccccc1	-6	2	-2	63*	4	13	-14
Cc1ccc(-c2cc(-c3ccc(F)cc3)c(C#N)c(N)n2)o1	1	22	-3	48	11	20	/
Cc1ccc(/C(C#N)=C\c2ccc(N3CCOCC3)o2)cc1	-38	22	-3	72*	32	30	-2
NC(=O)CC(NC(=O)Cc1ccc(Cl)cc1)c1ccc(N2CCN(c3ccccn3)CC2)c([N+](=O)[O-])c1 (stereo unspecified)	25	9	-2	-3	12	17	/
SMILES	B2AR ag	CXCR6 block	APJ ag	PfGluPho inh	APJ antagonist	CCR6 antag	PfGluPho conf	others
Cn1nc([N+](=O)[O-])c2c(-c3nc4ccccc4s3)c(N)n(C3CCCCC3)c2c1=O	18	8	0	77*	11	-6	-3
CCn1c(N)c(C(=O)NCC2CCCO2)sc1=S (stereo unspecified)	-3	-9	-4	61*	5	12	40
Cc1cc(C)nc(NC(N)=NCCc2ccccc2)n1	13	-6	/	79*	/	15	51*	Diaph ctr 10uM=49;Diaph ctr 30uM=48
CC1CCCN(C(=O)c2cn(-c3ccccc3)nc2-c2cccnc2)C1 (stereo unspecified)	-23	2	-9	-4	6	7	/
COc1ccc2c(c1O)C(=O)c1ccccc1C2=O	/	/	2	/	-107	/	/
CC(=O)NC1CCC(OC(=O)Nc2ccccc2)CC1 (stereo unspecified)	-3	0	/	3	/	-3	/
Cc1ccc(CCNC(=O)c2cccc(NC3=NC4CS(=O)(=O)CC4S3)c2)cc1 (stereo unspecified)	-1	5	2	-1	-6	5	/
O=C(/C=C/c1ccco1)NCCc1ccccc1	-1	11	-1	12	19	22	/
Cc1nn(C(=O)c2cccnc2)c(C)c1Sc1ccc(Br)cc1	3	-5	1	67*	10	1	44
COc1ccc(NC(=O)N(C)C[C@H]2Oc3cc(Br)ccc3S(=O)(=O)N([C@H](C)CO)C[C@@H]2C)cc1	/	-2	/	-1	/	/	/
CC1(OC(=O)CCc2ccccc2)C(=O)C=C2C=C(c3ccc(C#N)cc3)N(Cc3ccco3)C=C2C1=O (stereo unspecified)	-3	-7	13	37	-103	8	/
O=C(CC(=O)N/N=C/c1ccccc1)NCc1ccccc1	1	-10	-3	107*	14	1	72*	Diaph ctr 10uM=67*;Diaph ctr 30uM=67*
COc1ccc(-n2c(SC(C)C(=O)Nc3ccc(NC(C)=O)cc3)nc3ccccc3c2=O)cc1OC (stereo unspecified)	5	8	0	31	8	17	/
O=C(COC(=O)CC1SC(N2CCCC2)=NC1=O)Nc1ccc(Br)cc1 (stereo unspecified)	-9	1	-2	-6	6	15	/
O=C(O)c1cc(O)c2c(c1)[C@@H]([C@H]1c3cc(C(=O)O)cc(O)c3C(=O)c3c(O[C@@H]4O[C@H](CO)[C@@H](O)[C@H](O)[C@H]4O)cccc31)c1cccc(OC3O[C@H](CO)[C@@H](O)[C@H](O)[C@H]3O)c1C2=O (stereo partly specified)	23	-10	4	69*	22	79*	7
CNC(=O)c1c(C)[nH]c(=S)c(C#N)c1-c1ccco1	-3	-15	-9	56	5	5	/
CCN(CC)c1ccc(NC(=O)c2ccc(=O)[nH]c2)cc1S(=O)(=O)Nc1ccccc1OC	-1	5	-5	62*	3	-2	41
O=C(Nc1ncc([N+](=O)[O-])s1)c1cccc([N+](=O)[O-])c1	17	36	-4	103*	7	13	89*	Diaph ctr 10uM=77*;Diaph ctr 30uM=69*
Cc1cc(C(=O)CSc2nnc(-c3cccs3)o2)c(C)n1-c1ccccc1	-9	-5	1	79*	16	2	43
Nc1ccc(S(N)(=O)=O)cc1N	3	3	4	60*	-66	1	4

Screening results: PubChem BioAssay, several laboratories
